The source made the active and inactive calls. The calls are words filed in the database; no cut-off is given here.
Experiments:
[1] = tested on: Chryseobacterium indologenes; experiment: Activity of Chryseobacterium indologenes metallo-beta-lactamase IND-5 expressed in Escherichia coli BL21(DE3) assessed as substrate hydrolysis
Procedure, shortened: (§1)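 Purified IND-5 came from E. coli BL21(DE3)/pET-IND-5, induced with 1 mM IPTG for 2 h at 20°C. It was purified by Mono Q then Mono P chromatography in buffers with 50 μM ZnSO4. Substrate hydrolysis was measured under initial-rate conditions in 30 mM sodium cacodylate pH 6.5 plus 50 μM ZnSO4. Km and kcat came from Hanes linearization and are means of three measurements.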

[2] = tested on: Chryseobacterium indologenes; experiment: Antimicrobial activity against Chryseobacterium indologenes NF16 isolate assessed as drug level at which microbial resistance was observed by agar dilution method; format: functional
Procedure, shortened: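 Agar dilution per CLSI guidelines, inoculum 5 × 10^5 CFU per spot; E. coli ATCC 25922 run as quality-control strain.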

Escherichia coli [3] = experiment: Antimicrobial activity against Escherichia coli HB101 harboring pBC-IND-5 plasmid containing metallo-beta-lactamase IND5 assessed as drug level at which microbial resistance was observed by agar dilution method; format: functional
Escherichia coli [4] = experiment: Antimicrobial activity against Escherichia coli HB101 harboring pBC-SK plasmid assessed as drug level at which microbial resistance was observed by agar dilution method; format: functional
[5] = tested on: Chryseobacterium indologenes; experiment: Ratio of Kcat to Km of Chryseobacterium indologenes metallo-beta-lactamase IND-5 expressed in Escherichia coli BL21(DE3) assessed as substrate hydrolysis relative to control; design: scale not given: the % may be the effect or the level left
[6] = tested on: Chryseobacterium indologenes; experiment: Ratio of Kcat to Km of Chryseobacterium indologenes metallo-beta-lactamase IND-5 expressed in Escherichia coli BL21(DE3) assessed as substrate hydrolysis; procedure, shortened: as §1
[7] = Inhibition of Chryseobacterium indologenes metallo-beta-lactamase IND-5 expressed in Escherichia coli BL21(DE3) using nitrocefin reporter substrate
Procedure, shortened: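 Purified IND-5 at 0.1 μM was incubated for 15 min at 30°C with increasing concentrations of zinc chelator.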

| SMILES | Activity [1] | Activity [2] [µg/mL] | Activity (Escherichia coli [3]) [µg/mL] | Activity (Escherichia coli [4]) [µg/mL] | Km [1] [µM] | kcat [1] [s⁻¹] | Activity [5] [%] | kcat/Km [6] [M⁻¹ s⁻¹] | Ki [7] [µM] |
| --- | --- | --- | --- | --- | --- | --- | --- | --- | --- |
| CO/N=C(\C(=O)N[C@@H]1C(=O)N2C(C(=O)[O-])=C(C[N+]3(C)CCCC3)CS[C@H]12)c1csc(N)n1 | inactive | 0.5 | 0.5 | < 0.125 |  |  |  |  |  |
| CC1(C)S[C@@H]2[C@H](NC(=O)C(C(=O)O)c3ccccc3)C(=O)N2[C@H]1C(=O)O (stereo partly specified) |  |  |  |  | 320 | 17 | 6.3 | 53000 |  |
| CC1(C)S[C@@H]2[C@H](NC(=O)Cc3ccccc3)C(=O)N2[C@H]1C(=O)O |  |  |  |  | 13 | 10.9 | 100 | 840000 |  |
| CC1(C)S[C@@H]2[C@H](NC(=O)[C@H](N)c3ccccc3)C(=O)N2[C@H]1C(=O)O |  |  |  |  | 150 | 10.3 | 8.2 | 69000 |  |
| CC1(C)[C@H](C(=O)O)N2C(=O)C[C@H]2S1(=O)=O |  |  |  |  | 1300 | 3.3 | 0.3 | 2500 |  |
| CO[C@@]1(NC(=O)C(C(=O)O)c2ccc(O)cc2)C(=O)N2C(C(=O)O)=C(CSc3nnnn3C)CO[C@@H]21 (stereo partly specified) | inactive |  |  |  |  |  |  |  |  |
| C[C@]1(Cn2ccnn2)[C@H](C(=O)O)N2C(=O)C[C@H]2S1(=O)=O | inactive |  |  |  |  |  |  |  |  |
| O=C(Cc1cccs1)N[C@@H]1C(=O)N2C(C(=O)O)=C(/C=C/c3ccc([N+](=O)[O-])cc3[N+](=O)[O-])CS[C@H]12 |  |  |  |  | 8 | 4.4 | 65 | 550000 |  |
| CC1(C)S[C@@H]2[C@H](NC(=O)[C@H](N)c3ccc(O)cc3)C(=O)N2[C@H]1C(=O)O [AMOXICILLIN] |  | >64 | >64 | 2 |  |  |  |  |  |
| C[C@H]1[C@H](NC(=O)/C(=N\OC(C)(C)C(=O)O)c2csc(N)n2)C(=O)N1S(=O)(=O)O [AZTREONAM] | inactive | 32 |  |  |  |  |  |  |  |
| Cc1nnc(SCC2=C(C(=O)O)N3C(=O)[C@@H](NC(=O)Cn4cnnn4)[C@H]3SC2)s1 [CEFAZOLIN] |  | 64 | 64 | 1 | 25 | 0.46 | 2.1 | 18000 |  |
| CO/N=C(\C(=O)N[C@@H]1C(=O)N2C(C(=O)O)=C(COC(C)=O)CS[C@H]12)c1csc(N)n1 [CEFOTAXIME] |  | 32 | 16 |  | 49 | 1.53 | 3.7 | 31000 |  |
| CC(C)(O/N=C(\C(=O)N[C@@H]1C(=O)N2C(C(=O)[O-])=C(C[n+]3ccccc3)CS[C@H]12)c1csc(N)n1)C(=O)O [CEFTAZIDIME] |  | 1 | 0.5 | <0.5 |  |  |  |  |  |
| O=C(O)c1cccc(C(=O)O)n1 [DIPICOLINIC ACID] |  |  |  |  |  |  |  |  | 3 |
| O=C(O)CN(CCN(CC(=O)O)CC(=O)O)CC(=O)O [EDETIC ACID] |  |  |  |  |  |  |  |  | 815 |
| C[C@@H](O)[C@H]1C(=O)N2C(C(=O)O)=C(SCCNC=N)C[C@H]12 [IMIPENEM ANHYDROUS] |  | 32 | 1 | 0.5 | 300 | 7.28 | 2.8 | 24000 |  |
| C[C@@H](O)[C@H]1C(=O)N2C(C(=O)O)=C(S[C@@H]3CN[C@H](C(=O)N(C)C)C3)[C@H](C)[C@H]12 [MEROPENEM] |  | 16 | 1 | <0.125 | 280 | 4.13 | 1.8 | 15000 |  |
| c1cnc2c(c1)ccc1cccnc12 [PHENANTHROLINE] |  |  |  |  |  |  |  |  | 7.3 |
| CCN1CCN(C(=O)N[C@@H](C(=O)N[C@@H]2C(=O)N3[C@@H]2SC(C)(C)[C@@H]3C(=O)O)c2ccccc2)C(=O)C1=O [PIPERACILLIN] |  | 16 | 32 | 1 | 375 | 14.6 | 4.6 | 39000 |  |
